Experimental data from ChEMBL document CHEMBL3596176, “Geleganidines A-C, Unusual Monoterpenoid Indole Alkaloids from Gelsemium elegans” (J Nat Prod, 2015).

Columns and labels:
MCF7 = assay: Cytotoxicity against human MCF7 cells assessed as inhibition of cell growth after 72 hrs by MTT assay; assay type: functional, cell-based; settings: MCF7, 72 h
Outline: (§1)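 Cells kept in RPMI 1640 plus 10% FBS at 37 °C in humidified 5% CO2. Seeded for 24 h, then exposed to a range of compound concentrations for 72 h. MTT (5 mg/mL solution) added, followed by 4 h incubation. Medium removed and formazan dissolved in DMSO; absorbance at 570 nm. IC50 taken from dose-response curves, reported as mean ± SD.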

[1] = Cytotoxicity against rat PC12 cells assessed as inhibition of cell growth after 72 hrs by MTT assay; assay type: functional, cell-based; settings: PC-12, 72 h; outline: as §1

| SMILES | IC50 (MCF7) [µM] | IC50 [1] [µM] |
| --- | --- | --- |
| C/C=C1\CN(C=O)[C@H]2C[C@@]3(C(=O)N(OC)c4cc(OC)ccc43)[C@H]3C[C@@H]1[C@@H]2CO3 | > 50 | > 50 |
| C/C=C1\CN2C(=O)[C@]3(c4ccc(OC)cc4/N=N/c4cc(OC)ccc4[C@@]45C[C@H]6[C@H]7CO[C@@H]4C[C@H]7/C(=C/C)CN6C5=O)C[C@H]2[C@H]2CO[C@@H]3C[C@@H]12 | 38.4 | > 50 |
| C/C=C1\CN(C(=O)N2C/C(=C\C)[C@@H]3C[C@H]4OC[C@@H]3[C@@H]2C[C@@]42C(=O)N(OC)c3cc(OC)ccc32)[C@H]2C[C@@]3(C(=O)N(OC)c4ccccc43)[C@H]3C[C@@H]1[C@@H]2CO3 | > 50 | 16.1 |
| C/C=C1\CN2C(=O)[C@]3(c4ccc(OC)cc4N)C[C@H]2[C@H]2CO[C@@H]3C[C@@H]12 | > 50 | > 50 |
| C/C=C1\CN2C(=O)[C@]3(c4ccc(OC)cc4NOC)C[C@H]2[C@H]2CO[C@@H]3C[C@@H]12 | > 50 | > 50 |
| C/C=C1\CN[C@H]2C[C@@]3(C(=O)N(OC)c4cc(OC)ccc43)[C@H]3C[C@@H]1[C@@H]2CO3 | > 50 | > 50 |
| C/C=C1\CN[C@H]2C[C@@]3(C(=O)N(OC)c4ccccc43)[C@H]3C[C@@H]1[C@@H]2CO3 | > 50 | > 50 |
